Measured values reported in ChEMBL document CHEMBL4330087, “Synthesis, antimicrobial activity, attenuation of aminoglycoside resistance in MRSA, and ribosomal A-site binding of pyrene-neomycin conjugates” (Eur J Med Chem, 2019).
Activity calls are given as the source filed them. The rule behind the calls is not given here.

Assays:
Ribosomal RNA A-site [1] = experiment: Displacement of F-NEO from Escherichia coli rRNA-A site after 10 to 20 mins by fluorescence assay relative to NEO; type: nucleic-acid assay; design: concentration or dose not given beside the values
Outline: (§1)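 100 nM F-NEO:A-site complex in 10 mM HEPES, 50 mM NaCl, 0.04 mM EDTA, pH 7.0, mixed with ligand and incubated 10-20 min at room temperature. Fluorescence read at ex 485/em 525 nm, in duplicate. Percent binding was computed from the intensities of ligand-treated complex, complex without ligand, and complex with neomycin.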

Ribosomal RNA A-site [2] = experiment: Displacement of F-NEO from human cytosolic rRNA-A site after 10 to 20 mins by fluorescence assay relative to NEO; type: nucleic-acid assay; design: concentration or dose not given beside the values; outline: as §1
Ribosomal RNA A-site [3] = experiment: Displacement of F-NEO from human mitochondrial rRNA-A site after 10 to 20 mins by fluorescence assay relative to NEO; type: nucleic-acid assay; design: concentration or dose not given beside the values; outline: as §1
Homo sapiens [4] = species on record: Homo sapiens; experiment: Displacement of F-NEO from human mitochondrial rRNA-A site C1410U mutant after 10 to 20 mins by fluorescence assay relative to NEO; design: concentration or dose not given beside the values; outline: as §1
Homo sapiens [5] = species on record: Homo sapiens; experiment: Displacement of F-NEO from human mitochondrial rRNA-A site A1490G mutant after 10 to 20 mins by fluorescence assay relative to NEO; outline: as §1
Ribosomal RNA A-site [6] = experiment: Displacement of F-NEO from Escherichia coli rRNA-A site after 10 to 20 mins by fluorescence assay; type: nucleic-acid assay
Outline: (§2)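 A 100 nM F-NEO:A-site RNA complex in 10 mM HEPES, 50 mM NaCl, 0.04 mM EDTA, pH 7.0 was titrated with 2-fold dilutions of ligand from 20 to 0.009 μM, or from 60 or 40 μM for weaker ligands. Incubated 10-20 min at room temperature, fluorescence read at ex 485/em 525 nm. IC50 from dose-response curve fit.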

Ribosomal RNA A-site [7] = experiment: Displacement of F-NEO from human cytosolic rRNA-A site after 10 to 20 mins by fluorescence assay; type: nucleic-acid assay; outline: as §2
Ribosomal RNA A-site [8] = experiment: Displacement of F-NEO from human mitochondrial rRNA-A site after 10 to 20 mins by fluorescence assay; type: nucleic-acid assay; outline: as §2
[9] = Displacement of F-NEO from human mitochondrial rRNA-A site C1410U mutant after 10 to 20 mins by fluorescence assay; outline: as §2
Staphylococcus aureus [10] = experiment: Antibacterial activity against NEO-sensitive Staphylococcus aureus 25923 at 6.25 uM after 15 to 20 hrs by CLSI protocol based microdilution assay relative to control; type: functional
Outline: (§3)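 Single-concentration screen at 6.25 μM against exponential-phase cultures, in duplicate, with NEO as reference. Enterococcus was grown in BHI broth, M. smegmatis in TS broth with 0.05% Tween 80, and all other strains in TS broth. The 1% DMSO water vehicle was added to broth (background) and culture (growth control). Incubation was 37 °C, humidified, 15-20 h. Result is percent growth inhibition.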

Staphylococcus aureus [11] = experiment: Antibacterial activity against NEO-sensitive Staphylococcus aureus harboring NorA mutant at 6.25 uM after 15 to 20 hrs by CLSI protocol based microdilution assay relative to control; type: functional
Outline: (§4)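 Exponential-phase cultures were exposed to 6.25 μM compound in duplicate with neomycin as reference, at 37 °C in a humidified incubator for 15-20 h. Broth and culture controls received sterile water with 1% DMSO. Percent growth inhibition was calculated against the growth and background controls.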

[12] = test system: Staphylococcus epidermidis; experiment: Antibacterial activity against NEO-sensitive Staphylococcus epidermidis 12384 at 6.25 uM after 15 to 20 hrs by CLSI protocol based microdilution assay relative to control; type: functional; outline: as §3
Staphylococcus aureus [13] = experiment: Antibacterial activity against methicillin-resistant Staphylococcus aureus 33591 at 6.25 uM after 15 to 20 hrs by CLSI protocol based microdilution assay relative to control; type: functional; outline: as §4
Staphylococcus aureus [14] = experiment: Antibacterial activity against methicillin-resistant Staphylococcus aureus A960649 at 6.25 uM after 15 to 20 hrs by CLSI protocol based microdilution assay relative to control; type: functional; outline: as §4
Staphylococcus aureus [15] = experiment: Antibacterial activity against methicillin-resistant Staphylococcus aureus SU-5 at 6.25 uM after 15 to 20 hrs by CLSI protocol based microdilution assay relative to control; type: functional; outline: as §4
Staphylococcus aureus [16] = experiment: Antibacterial activity against methicillin-resistant Staphylococcus aureus M0602 at 6.25 uM after 15 to 20 hrs by CLSI protocol based microdilution assay relative to control; type: functional; outline: as §4
Streptococcus pyogenes = experiment: Antibacterial activity against NEO-resistant Streptococcus pyogenes C203 at 6.25 uM after 15 to 20 hrs by CLSI protocol based microdilution assay relative to control; type: functional; outline: as §4
Enterococcus faecalis = experiment: Antibacterial activity against NEO-intermediate sensitive Enterococcus faecalis ATCC 29212 at 6.25 uM after 15 to 20 hrs by CLSI protocol based microdilution assay relative to control; type: functional; outline: as §3
Enterococcus faecium = experiment: Antibacterial activity against NEO-intermediate sensitive Enterococcus faecium BM4105-RF at 6.25 uM after 15 to 20 hrs by CLSI protocol based microdilution assay relative to control; type: functional; outline: as §3
Bacillus anthracis = experiment: Antibacterial activity against NEO-sensitive Bacillus anthracis BA852 at 6.25 uM after 15 to 20 hrs by CLSI protocol based microdilution assay relative to control; type: functional; outline: as §4
Listeria monocytogenes = experiment: Antibacterial activity against NEO-sensitive Listeria monocytogenes ATCC 19115 at 6.25 uM after 15 to 20 hrs by CLSI protocol based microdilution assay relative to control; type: functional; outline: as §3
Escherichia coli [17] = experiment: Antibacterial activity against NEO-sensitive Escherichia coli ATCC 25922 at 6.25 uM after 15 to 20 hrs by CLSI protocol based microdilution assay relative to control; type: functional; outline: as §3
Escherichia coli [18] = experiment: Antibacterial activity against NEO-sensitive Escherichia coli harboring TolC mutant at 6.25 uM after 15 to 20 hrs by CLSI protocol based microdilution assay relative to control; type: functional; outline: as §4
Acinetobacter baumannii = experiment: Antibacterial activity against NEO-sensitive Acinetobacter baumannii ATCC 19606 at 6.25 uM after 15 to 20 hrs by CLSI protocol based microdilution assay relative to control; type: functional, ATCC 19606 = CIP 70.34 = JCM 6841; outline: as §3
Pseudomonas aeruginosa = experiment: Antibacterial activity against NEO-resistant Pseudomonas aeruginosa 27853 at 6.25 uM after 15 to 20 hrs by CLSI protocol based microdilution assay relative to control; type: functional; outline: as §4
Klebsiella oxytoca = experiment: Antibacterial activity against NEO-sensitive Klebsiella oxytoca HM-625 at 6.25 uM after 15 to 20 hrs by CLSI protocol based microdilution assay relative to control; type: functional; outline: as §3
[19] = Antibacterial activity against NEO-sensitive Enterobacter cloacae 13047 at 6.25 uM after 15 to 20 hrs by CLSI protocol based microdilution assay relative to control; type: functional, Enterobacter cloacae subsp. cloacae, ATCC 13047; outline: as §3
Klebsiella pneumoniae = experiment: Antibacterial activity against Klebsiella pneumoniae NR-151410 at 6.25 uM after 15 to 20 hrs by CLSI protocol based microdilution assay relative to control; type: functional; outline: as §3
[20] = Inhibition of Eis (unknown origin)
[21] = Inhibition of AAC(6')-1e (unknown origin)
[22] = Inhibition of AAC(2')-1c (unknown origin)
[23] = Inhibition of APH(2\")-1a (unknown origin)

For `NC[C@@H]1O[C@H](O[C@H]2[C@@H](O)[C@H](O[C@@H]3[C@@H](O)[C@H](N)C[C@H](N)[C@H]3O[C@H]3O[C@H](CN)[C@@H](O)[C@H](O)[C@H]3N)O[C@@H]2CNC(=O)CCCc2ccc3ccc4cccc5ccc2c3c45)[C@H](N)[C@@H](O)[C@@H]1O`, the inhibition (Ribosomal RNA A-site [1]) was 99%, the inhibition (Ribosomal RNA A-site [2]) was 99% and the inhibition (Ribosomal RNA A-site [3]) was 89%. The inhibition (Homo sapiens [4]) was 103%, the inhibition (Homo sapiens [5]) was 88% and the IC50 (Ribosomal RNA A-site [6]) was 170 nM. For the same molecule, the IC50 (Ribosomal RNA A-site [7]) was 200 nM, the IC50 (Ribosomal RNA A-site [8]) was 465 nM and the IC50 [9] was 149 nM. For the same molecule, the Activity (Staphylococcus aureus [10]) was 12%, the Activity (Staphylococcus aureus [11]) was 43% and the Activity [12] was 80%. For the same molecule, the Activity (Staphylococcus aureus [13]) was 23%, the Activity (Staphylococcus aureus [14]) was 35% and the Activity (Staphylococcus aureus [15]) was 22%. For the same molecule, the Activity (Staphylococcus aureus [16]) was 19%, the Activity (Streptococcus pyogenes) was 23% and the Activity (Enterococcus faecalis) was 0%. It also gave an Activity (Enterococcus faecium) of 0%, an Activity (Bacillus anthracis) of 23% and an Activity (Listeria monocytogenes) of 22%. It also gave an Activity (Escherichia coli [17]) of 8%, an Activity (Escherichia coli [18]) of 54% and an Activity (Acinetobacter baumannii) of 5%. The Activity (Pseudomonas aeruginosa) was 11%, the Activity (Klebsiella oxytoca) was 5% and the Activity [19] was 5%. For the same molecule, the Activity (Klebsiella pneumoniae) was 12%, the inhibition [20] was “Active” and the inhibition [21] was “Active”. For the same molecule, the inhibition [22] was “Active” and the inhibition [23] was “Active”.
For `NC[C@@H]1O[C@H](O[C@H]2[C@@H](O)[C@H](O[C@@H]3[C@@H](O)[C@H](N)C[C@H](N)[C@H]3O[C@H]3O[C@H](CN)[C@@H](O)[C@H](O)[C@H]3N)O[C@@H]2CSCCNC(=O)Cc2ccc3ccc4cccc5ccc2c3c45)[C@H](N)[C@@H](O)[C@@H]1O`, the inhibition (Ribosomal RNA A-site [1]) was 101%, the inhibition (Ribosomal RNA A-site [2]) was 114% and the inhibition (Ribosomal RNA A-site [3]) was 102%. The inhibition (Homo sapiens [4]) was 103%, the inhibition (Homo sapiens [5]) was 102% and the IC50 (Ribosomal RNA A-site [6]) was 95 nM. It also gave an IC50 (Ribosomal RNA A-site [7]) of 97 nM, an IC50 (Ribosomal RNA A-site [8]) of 90 nM and an IC50 [9] of 70 nM. It also gave an Activity (Staphylococcus aureus [10]) of 48%, an Activity (Staphylococcus aureus [11]) of 60% and an Activity [12] of 81%. The Activity (Staphylococcus aureus [13]) was 0%, the Activity (Staphylococcus aureus [14]) was 7% and the Activity (Staphylococcus aureus [15]) was 39%. The Activity (Staphylococcus aureus [16]) was 32%, the Activity (Streptococcus pyogenes) was “inactive” and the Activity (Enterococcus faecalis) was 20%. It also gave an Activity (Enterococcus faecium) of 15%, an Activity (Bacillus anthracis) of 100% and an Activity (Listeria monocytogenes) of 52%. It also gave an Activity (Escherichia coli [17]) of 0%, an Activity (Escherichia coli [18]) of 100% and an Activity (Acinetobacter baumannii) of 6%. For the same molecule, the Activity (Pseudomonas aeruginosa) was 0%, the Activity (Klebsiella oxytoca) was 16% and the Activity [19] was 5%. For the same molecule, the Activity (Klebsiella pneumoniae) was 23%, the inhibition [20] was “Active” and the inhibition [21] was “Active”. For the same molecule, the inhibition [22] was “Active” and the inhibition [23] was “Active”.
Work on `NC[C@@H]1O[C@H](O[C@H]2[C@@H](O)[C@H](O[C@@H]3[C@@H](O)[C@H](N)C[C@H](N)[C@H]3O[C@H]3O[C@H](CN)[C@@H](O)[C@H](O)[C@H]3N)O[C@@H]2CSCCNC(=S)NCCCCCCNC(=O)CCCc2ccc3ccc4cccc5ccc2c3c45)[C@H](N)[C@@H](O)[C@@H]1O` yielded an inhibition (Ribosomal RNA A-site [1]) of 64%, an inhibition (Ribosomal RNA A-site [2]) of 75% and an inhibition (Ribosomal RNA A-site [3]) of 70%. For the same molecule, the inhibition (Homo sapiens [4]) was 91%, the inhibition (Homo sapiens [5]) was 58% and the IC50 (Ribosomal RNA A-site [6]) was 254 nM. The IC50 (Ribosomal RNA A-site [7]) was 252 nM, the IC50 (Ribosomal RNA A-site [8]) was 235 nM and the IC50 [9] was 180 nM. The Activity (Staphylococcus aureus [10]) was 98%, the Activity (Staphylococcus aureus [11]) was 100% and the Activity [12] was 80%. It also gave an Activity (Staphylococcus aureus [13]) of 47%, an Activity (Staphylococcus aureus [14]) of 87% and an Activity (Staphylococcus aureus [15]) of 0%. For the same molecule, the Activity (Staphylococcus aureus [16]) was 0%, the Activity (Streptococcus pyogenes) was “inactive” and the Activity (Enterococcus faecalis) was 51%. The Activity (Enterococcus faecium) was 18%, the Activity (Bacillus anthracis) was 100% and the Activity (Listeria monocytogenes) was 91%. The Activity (Escherichia coli [17]) was 11%, the Activity (Escherichia coli [18]) was 100% and the Activity (Acinetobacter baumannii) was 8%. For the same molecule, the Activity (Pseudomonas aeruginosa) was 14%, the Activity (Klebsiella oxytoca) was 21% and the Activity [19] was 29%. For the same molecule, the Activity (Klebsiella pneumoniae) was 33%, the inhibition [20] was “Active” and the inhibition [21] was “Active”. For the same molecule, the inhibition [22] was “Active” and the inhibition [23] was “Active”.
